High-throughput results from PubChem.
Lmaj promast: reduces viability of Leishmania major promastigotes; resazurin fluorescence viability; AID 1063; 9% of 200,000 active; inhibition, % at 10 µM; in the data active means inhibition above about 50%;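 further: promastigotes grown with compound for 44 hours at 28 °C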
WT yeast gro inh: growth inhibition of WT yeast, mitochondrial fusion screen. mitochondrial fusion phenotypic screen, WT strain. inhibition, % at 10 µM. 2.1% of 190,000 active; in the data active means inhibition above about 58%; tested in S. cerevisiae
PMI activator: phosphomannose isomerase (human) activation; P34949; AID 1214; purified human PMI, coupled resazurin fluorescence, 20 min; hits give high values; 1 = vehicle control, 0 substrate-free wells; 0.005% of 190,000 active; activation factor at 20 µM;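 active means activation factor of 2 or more at 20 µM, relative to plate controls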
PMI act hi M6P: PMI (human) activation, high substrate; coupled PMI enzyme assay, resazurin fluorescence, 20 min; hits give high values; 1 = untreated enzyme, 0 = substrate-free blank; activation factor at 20 µM; AID 1216; 0.34% of 190,000 active;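 active means activation factor of 2 or more at 20 µM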
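Material: human phosphomannose isomerase with PGI, G6PDH, diaphorase coupling enzymes; amount: PMI at 15 ng/mL final; also added: Mannose-6-phosphate 1.0 mM (near-saturating) plus 0.22 mM NADP+; incubation: enzyme reaction with compound 20 min at room temperature; signal: resorufin fluorescence (Ex 544/Em 590 nm) from resazurin via diaphorase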
m-calpain inh: calpain II (pig) inhibition | purified calpain II, fluorogenic peptide substrate, 30 min | inhibition, % at 16 µM | 0.37% of 220,000 active | AID 1236;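 active means inhibition above about 50%, limit read from the data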
Rad51 HR inh: Rad51 (human) homologous recombination inhibition | AID 1385 | 0.085% of 200,000 active | Q06609 | inhibition, % at 10 µM | hRad51 DNA strand exchange, fluorescence dequenching;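 active means inhibition above 40% at the single screening dose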;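 further: 0% = DMSO control wells and 100% = blanks with heterologous ssDNA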
Target sequence (Q06609 whole entry, looked up): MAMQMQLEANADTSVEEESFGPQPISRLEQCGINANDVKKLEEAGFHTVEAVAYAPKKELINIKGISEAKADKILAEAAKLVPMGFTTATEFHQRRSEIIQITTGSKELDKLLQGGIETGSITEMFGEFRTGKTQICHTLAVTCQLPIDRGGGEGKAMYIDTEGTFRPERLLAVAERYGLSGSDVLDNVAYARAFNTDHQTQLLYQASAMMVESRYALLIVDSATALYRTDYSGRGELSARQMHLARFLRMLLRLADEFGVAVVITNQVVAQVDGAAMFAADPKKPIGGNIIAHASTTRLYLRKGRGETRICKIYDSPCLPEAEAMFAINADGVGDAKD
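Test system: preformed human Rad51 ssDNA filaments; also added: Donor/quencher-labelled 47-bp dsDNA substrate; doses: 10 µM final, single point; times: 37 °C 15-min filament assembly, 30-min compound preincubation, 15-min exchange; detection: FRET fluorescence dequenching, excitation 485 nm, emission 520 nm; read-out basis: Fluorescence-based percent inhibition, control- and blank-normalised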
L major 1uM: L. major promastigote growth inhibition, 1 uM repeat | shares compounds with Lmaj promast | resazurin fluorescence, 48 h | inhibition, % at 1 µM | 13% of 1,100 active | AID 1258;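 active means inhibition above about 50% in both repeat tests, limit read from the data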
An asterisk follows results filed as active; nt = no result shown. Most compounds without a hit are left out; they make up all but 9.8% or so of the library.

SMILES | Lmaj promast | WT yeast gro inh | PMI activator | PMI act hi M6P | m-calpain inh | Rad51 HR inh | L major 1uM
O=[N+]([O-])[N-][n+]1cnn(Cc2ccccc2)c1 | -8.0 | 3.3 | 1.1 | 1.1 | 23.0 | 5.1 | nt
CCOC(=O)c1c(C)[nH]c(C(=O)C(Cc2ccccc2)N(C)C)c1C (stereo not given) | 98.9* | 10.2 | 0.8 | 0.9 | -13.1 | nt | -8.4
COC(=O)C1=C(c2ccc(S(C)(=O)=O)cc2)C[C@@H]2CC[C@H]1N2C(=O)NC(C)C | nt | nt | nt | nt | nt | -4.1 | nt
Cc1cc(=O)[nH]c(CCl)n1 | 0.5 | 4.4 | 1.1 | 1.1 | -1.7 | -15.5 | nt
CC1=CC2/C=C(\C)CCC(O)C(O)/C=C/C(=O)C23C(=O)NC(CC(C)C)C3C1C (stereo not given) | 97.4* | -20.8 | 1 | 1 | -7.7 | -3.0 | 48.2
Cn1cccc1CNCCc1ccccc1F | 97.7* | 3.7 | 1.1 | 0.9 | -6.0 | -0.8 | -17.0
CC1(C)C(=O)C=C[C@]2(C)[C@H]3CC[C@@]4(C)[C@H](c5ccoc5)OC(=O)[C@H]5O[C@]54[C@]3(C)[C@H](O)C[C@@H]12 | 100.2* | 40.9 | 0.9 | 0.9 | -24.1 | nt | 87.7*
CCn1nc(/C=C/c2ccccc2)nc2c(=O)n(C)c(=O)nc1-2 | 100.5* | 90.0* | 0.6 | 0.5 | 37.7 | 32.7 | 81.4*
CC/C(=N\Nc1ccccc1)c1c(O)n(C)c(=O)n(C)c1=O | 61.1* | 22.7 | 1.3 | 1.5 | 6.7 | 1.7 | nt
Cc1nc2c(c(=O)[nH]1)C(c1ccccc1Cl)c1c(c3ccccc3oc1=O)O2 (stereo not given) | nt | nt | nt | nt | -21.8 | 10.3 | nt
CCCCc1ccc2[nH]cc(CCN)c2c1 | 100.1* | -22.8 | 1 | 1.1 | -8.5 | 6.0 | 1.3
O=C(O)CCn1cc(C=C2C(=O)NC(=S)NC2=O)c(-c2cc3ccccc3oc2=O)n1 | -6.7 | -3.2 | 1.3 | 2.3* | -35.2 | 0.4 | nt
CCOc1cccc(CNC2CN3CCC2CC3)c1 (stereo not given) | 98.6* | 9.2 | 1 | 1 | -47.0 | -4.4 | -19.4
CCOCCN1CCN(c2nnc3n2-c2ccc(Cl)cc2C(c2ccccc2Cl)=NC3)CC1 | 99.1* | -12.8 | 0.9 | 1 | -5.8 | nt | 51.3*
CC(C)C[C@H]1C(=O)N2CCCC2[C@]2(O)O[C@](NC(=O)[C@@H]3C=C4c5cccc6[nH]cc(c56)CC4N(C)C3)(C(C)C)C(=O)N12 (stereo not given in full) | 58.5* | 3.6 | 1 | 0.5 | -180.8 | -72.2 | 1.1
O=C(CNC(=O)OCc1ccccc1)NCC(=O)Nc1ccc(Br)cc1C(=O)c1ccccc1 | 69.5* | -6.1 | 0.9 | 1 | 17.9 | 1.3 | nt
COc1cc(C(O)CNC(C)C)cc(F)c1OC (stereo not given) | nt | nt | nt | nt | nt | -0.6 | nt
O=C(NCC(c1cccnc1)N1CCN(c2ccc(F)cc2)CC1)Oc1ccccc1 (stereo not given) | 92.6* | 0.7 | 1 | 0.9 | -16.3 | -0.3 | 78.5*
COc1ccccc1OP(=O)(Nc1cccnc1)Oc1ccccc1OC | 10.1 | -2.3 | 1 | 1 | 16.9 | -1.2 | nt
COc1ccc(C)cc1NC1=NC(C)(C)CS1 | 19.6 | 23.9 | 1.1 | 1.1 | -34.2 | 10.4 | nt
CC[n+]1c(/C=C/N(C)c2ccccc2)sc2ccc(Cl)cc21 | 100.5* | -2.1 | 0.9 | 0.9 | -1.7 | -3.3 | 99.9*
S=C1NC2(CCCCC2)NC12CCCCC2 | nt | nt | nt | nt | -0.9 | -3.2 | nt
CN1CCC(OC(=O)Cc2ccccc2)CC1 | 2.4 | -25.3 | 1.1 | 1 | -16.1 | -0.6 | nt
O=c1c2ccccc2nc(C[n+]2ccccc2)n1-c1cccc(C(F)(F)F)c1 | -5.8 | 5.6 | 1.1 | 1.1 | 22.4 | -6.9 | nt
Cc1ccc(NC(=O)CN2C(=O)CN=C(c3ccccc3)c3cc(Cl)ccc32)cc1 | 61.1* | 41.0 | 0.9 | 0.9 | -73.9 | 3.2 | 4.3
SMILES | Lmaj promast | WT yeast gro inh | PMI activator | PMI act hi M6P | m-calpain inh | Rad51 HR inh | L major 1uM
CC(C)[C@@]1(NC(=O)[C@@H]2C[C@@H]3c4cccc5[nH]cc(c45)C[C@H]3N(C)C2)O[C@@]2(O)[C@@H]3CCCN3C(=O)[C@H](Cc3ccccc3)N2C1=O | 64.6* | -12.7 | 1.1 | 0.8 | -7.1 | 6.0 | -2.1
O=P(Nc1ccccc1)(Nc1ccccc1)Oc1ccc(Cl)cc1 | 71.3* | 2.0 | 0.8 | 0.9 | 1.9 | nt | -5.2
CC/C(=N\Nc1ccccc1)c1c(O)n(-c2ccccc2)c(=O)[nH]c1=O | nt | nt | nt | nt | 29.7 | 26.1 | nt
O=C(c1ccc(Cl)cc1)C1CCCN(Cc2cccc3ncccc23)C1 (stereo not given) | 80.6* | 18.9 | 0.8 | 0.9 | -0.3 | 21.4 | nt
NC(=O)CS(=O)C(c1ccccc1)c1ccccc1 (stereo not given) | nt | -0.2 | 0.9 | 1 | -18.9 | nt | nt
CC(C)Cc1nnc(NC(=O)CCC(=O)N2CCC3(CC2)OCCO3)s1 | nt | nt | nt | nt | -9.6 | nt | nt
O=c1[nH]cc(COCC(F)(F)C(F)(F)C(F)(F)F)c(=O)[nH]1 | 3.0 | 8.5 | 1 | 1.1 | -2.6 | 24.2 | nt
C[C@@]12N[C@@H](Cc3ccccc31)c1ccccc12 | nt | nt | nt | nt | nt | -5.2 | nt
CC(C)[C@H]1C(=O)O[C@H](C(C)C)C(=O)N(C)[C@@H](C(C)C)C(=O)O[C@H](C(C)C)C(=O)N(C)[C@@H](C(C)C)C(=O)O[C@H](C(C)C)C(=O)N1C | 100.4* | 79.7 | 1 | 1 | -36.2 | 1.5 | -7.3
COCCCN1CCN(c2nnc3n2-c2sc(Br)cc2C(c2ccccc2Cl)=NC3)CC1 | 97.2* | 7.6 | 1 | 0.9 | -53.2 | nt | 79.4*
CC(=O)N1N=C(c2cccnc2)OC1c1ccccc1Cl (stereo not given) | nt | nt | nt | nt | -18.1 | nt | nt
C=CCN1C(=O)NC(=O)/C(=C/c2cc3c4c(c2)CCCN4CCC3)C1=O | 93.1* | 21.2 | 0.9 | 0.8 | -32.4 | -76.3 | nt
CN(C)c1ccc(NC(=O)CN2C(=O)CN=C(c3ccccc3)c3ccccc32)cc1 | -0.2 | 5.1 | 1 | 0.9 | nt | 4.6 | nt
O=C1C2CCCN2C(c2cccnc2)N1c1ccc(Cl)c(Cl)c1 (stereo not given) | 95.5* | 5.3 | 0.9 | 1 | 0.8 | 0.7 | 7.8
Cc1nnc2n1-c1ccc(Br)cc1C(c1ccccc1Cl)=NC2 | 32.2 | 22.0 | 1 | 1 | -40.9 | -5.2 | nt
O=C1CC(N2CC=C(c3ccc(F)cc3)CC2)C(=O)N1c1ccc(F)cc1 (stereo not given) | 2.9 | -0.9 | 1.1 | 1.1 | -64.8 | -5.7 | nt
